Calls of active or inactive are those of the source. The calls are words filed in the database; no cut-off is given here.
Key:
[1] = test system: Candida albicans; experiment: Antimicrobial activity against antibiotic resistant Candida albicans clinical isolate 08030809 assessed as clone count at MIC after 1 min by colony counting assay (reference value: 62 +/- 7 CFU); assay type: functional
[2] = test system: Candida albicans; experiment: Antimicrobial activity against antibiotic resistant Candida albicans clinical isolate 08030809 assessed as clone count at 5 times MIC after 10 mins by colony counting assay (reference value: 102 +/- 11 CFU); assay type: functional
[3] = test system: Mus musculus; experiment: Antiinflammatory activity in antibiotic resistant Candida albicans clinical isolate 08030809 induced mouse vaginitis model assessed as reduction in IL-6 secretion in vaginal tissue at 20 ug administered as intravaginal instillation measured on day 10 by ELISA; assay type: functional, Vagina
Procedure, shortened: (§1)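 Same estradiol-primed mouse model, infected intravaginally with C. albicans 08030809 and treated by intravaginal instillation (20 µL/mouse). Vaginal canals excised on day 10 of treatment and homogenised in 0.9% NaCl. Supernatant taken after 2,000 g for 15 min. TNF-α, IL-6, IL-1β and IL-10 measured by ELISA. Mean ± SE of three independent experiments; unpaired t-test versus vehicle.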

[4] = test system: Candida albicans; experiment: Antimicrobial activity against antibiotic resistant Candida albicans clinical isolate 08032710 compound treated in PBS solution measured after 36 hrs by disc diffusion method; assay type: functional; conditions: isolate 08032710, 36 h
Procedure, shortened: (§2)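 Salt-tolerance test: peptide at 2 mg/mL was prepared in sterile ddH2O, in 150 mM NaCl, or in PBS (150 mM NaCl, 2.7 mM KCl, 1.5 mM KH2PO4, 8 mM K2HPO4, pH 7.2). Anti-C. albicans activity was then assessed by inhibition zone on Sabouraud medium with 0.7% agar.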

[5] = test system: Candida albicans; experiment: Effect on cell morphology in antibiotic resistant Candida albicans clinical isolate 08030809 assessed as intracellular inclusions at MIC to 2.5 times MIC after 30 mins by scanning electron microscopy; assay type: functional, organism-based
Procedure, shortened: (§3)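 Exponential-phase C. albicans 08030809 was washed in PBS and resuspended in Sabouraud medium. Cells were treated 30 min at 37°C alongside a vehicle control. They were then fixed in 2.5% glutaraldehyde (4°C, 2 h) and 1% osmium tetroxide, dehydrated through graded ethanol, freeze-dried from tert-butanol, gold-coated and imaged by SEM. Images are typical of three experiments.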

[6] = test system: Candida albicans; experiment: Antimicrobial activity against antibiotic resistant Candida albicans clinical isolate 08030809 assessed as clone count at 5 times MIC after 30 mins by colony counting assay (reference value: 156 +/- 16 CFU); assay type: functional
[7] = test system: Candida albicans; experiment: Antimicrobial activity against antibiotic resistant Candida albicans clinical isolate 08030809 assessed as clone count at 10 times MIC after 12 hrs by colony counting assay (reference value: 54153 +/- 8769 CFU); assay type: functional
[8] = test system: Staphylococcus aureus; experiment: Antimicrobial activity against Staphylococcus aureus ATCC 2592 assessed as inhibition of […] growth after 16 hrs by broth dilution method; assay type: functional; conditions: ATCC 2592, 16 h
Procedure, shortened: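 Broth dilution in LB broth; 100 µL of 2 × 10^5 CFU/mL bacterial suspension plus 10 µL sample (stock series in 0.9% NaCl) in 90 µL broth, 37°C for 16 h. Growth read as A600; MIC is the lowest concentration completely inhibiting growth. Mean of three independent experiments run in duplicate.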

[9] = test system: Candida albicans; experiment: Antimicrobial activity against antibiotic resistant Candida albicans clinical isolate 08030809 assessed as clone count at 10 times MIC after 24 hrs by colony counting assay (Rvb > 10^5 CFU); assay type: functional
[10] = test system: Candida albicans; experiment: Antimicrobial activity against antibiotic resistant Candida albicans clinical isolate 08030809 assessed as clone count at 10 times MIC after 10 mins by colony counting assay (reference value: 102 +/- 11 CFU); assay type: functional
[11] = test system: Candida albicans; experiment: Antimicrobial activity against antibiotic resistant Candida albicans clinical isolate 08032710 compound treated in double distilled water measured after 36 hrs by disc diffusion method; assay type: functional; conditions: isolate 08032710, 36 h; procedure, shortened: as §2
[12] = test system: Candida albicans; experiment: Antimicrobial activity against antibiotic resistant Candida albicans clinical isolate 08022710 after 16 hrs by broth dilution method; assay type: functional; conditions: isolate 08022710, 16 h
Procedure, shortened: (§4)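 Broth microdilution in Sabouraud liquid medium. Samples are stocks in 0.9% NaCl, 10 µL added to 90 µL broth plus 100 µL of 2 × 10^5 CFU/mL yeast suspension. Incubated 16 h at 28°C, growth read by A600. MIC is the lowest concentration completely inhibiting growth; mean of three independent experiments.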

[13] = test system: Candida albicans; experiment: Antimicrobial activity against antibiotic resistant Candida albicans clinical isolate 08030809 assessed as clone count at 5 times MIC after 1 min by colony counting assay (reference value: 62 +/- 7 CFU); assay type: functional
[14] = test system: Candida albicans; experiment: Antimicrobial activity against antibiotic resistant Candida albicans clinical isolate 08030809 assessed as clone count at MIC after 1 hr by colony counting assay (reference value: 228 +/- 23 CFU); assay type: functional
[15] = test system: Candida albicans; experiment: Antimicrobial activity against antibiotic resistant Candida albicans clinical isolate 08030809 compound treated in PBS solution measured after 36 hrs by disc diffusion method; assay type: functional; conditions: isolate 08030809, 36 h; procedure, shortened: as §2
[16] = test system: Candida albicans; experiment: Antimicrobial activity against antibiotic resistant Candida albicans clinical isolate 08032710 compound treated in NaCl solution measured after 36 hrs by disc diffusion method; assay type: functional; conditions: isolate 08032710, 36 h; procedure, shortened: as §2
[17] = Induction of hemolysis in human RBC at 320 ug/mL after 30 mins; assay type: cell-based, Erythrocyte; conditions: red blood cells, read-out: Activity
Procedure, shortened: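 Serial dilutions were incubated with human erythrocytes for 30 min at 37°C. Supernatant absorbance was read at 540 nm after centrifugation. Hemolysis is expressed as % of the 1% Triton X-100 lysis value, pooled from three independent experiments. The highest concentration tested was 320 µg/mL.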

[18] = test system: Candida albicans; experiment: Effect on cell morphology in antibiotic resistant Candida albicans clinical isolate 08030809 assessed as cell swelling at MIC to 2.5 times MIC after 30 mins by scanning electron microscopy; assay type: functional, organism-based; procedure, shortened: as §3
[19] = test system: Candida albicans; experiment: Antimicrobial activity against antibiotic resistant Candida albicans clinical isolate 08030401 after 16 hrs by broth dilution method; assay type: functional; conditions: isolate 08030401, 16 h; procedure, shortened: as §4
[20] = test system: Candida albicans; experiment: Antimicrobial activity against antibiotic resistant Candida albicans clinical isolate 08030809 assessed as clone count at 5 times MIC after 24 hrs by colony counting assay (Rvb > 10^5 CFU); assay type: functional
[21] = test system: Candida albicans; experiment: Antimicrobial activity against antibiotic resistant Candida albicans clinical isolate 08030809 assessed as clone count at 5 times MIC after 1 hr by colony counting assay (reference value: 228 +/- 23 CFU); assay type: functional
[22] = test system: Mus musculus; experiment: Antiinflammatory activity in antibiotic resistant Candida albicans clinical isolate 08030809 induced mouse vaginitis model assessed as reduction in IL-1beta secretion in vaginal tissue at 20 ug administered as intravaginal instillation measured on day 10 by ELISA; assay type: functional, Vagina; procedure, shortened: as §1
[23] = test system: Mus musculus; experiment: Antiinflammatory activity in antibiotic resistant Candida albicans clinical isolate 08030809 induced mouse vaginitis model assessed as reduction in IL-10 secretion in vaginal tissue at 20 ug administered as intravaginal instillation measured on day 10 by ELISA; assay type: functional, Vagina; procedure, shortened: as §1
[24] = test system: Candida albicans; experiment: Antimicrobial activity against antibiotic resistant Candida albicans clinical isolate 08030809 assessed as clone count at MIC after 24 hrs by colony counting assay (Rvb > 10^5 CFU); assay type: functional
[25] = test system: Candida albicans; experiment: Antimicrobial activity against antibiotic resistant Candida albicans clinical isolate 08030809 compound treated in double distilled water measured after 36 hrs by disc diffusion method; assay type: functional; conditions: isolate 08030809, 36 h; procedure, shortened: as §2

H-VKRWKKWRWKWKKWV-NH2
Activity [1]: 18 CFU
Activity [2]: 9 CFU
inhibition (INH) [3]: 46%
MIC [4]: 2.79 µg/mL
Activity [5]: Active
Activity [6]: 0 CFU
Activity [7]: 0 CFU
MIC [8]: 1.17 µg/mL
Activity [9]: 0 CFU
Activity [10]: 4 CFU
MIC [11]: 2.79 µg/mL
MIC [12]: 4.69 µg/mL
Activity [13]: 10 CFU
Activity [14]: 0 CFU
MIC [15]: 1.4 µg/mL
MIC [16]: 2.79 µg/mL
hemolysis at 0.5 h, 320 ug/mL [17]: 3.1%
Activity [18]: Active
MIC [19]: 4.69 µg/mL
Activity [20]: 0 CFU
Activity [21]: 0 CFU
inhibition (INH) [22]: 44%
inhibition (INH) [23]: 39%
Activity [24]: 0 CFU
MIC [25]: 1.4 µg/mL

Source: ChEMBL document CHEMBL3779860, “A Designed Tryptophan- and Lysine/Arginine-Rich Antimicrobial Peptide with Therapeutic Potential for Clinical Antibiotic-Resistant Candida albicans Vaginitis” (J Med Chem, 2016)
